# Experimental data collected from several papers.
# Each line is one published result; the experiments were not run side by side.
# RET: Proto-oncogene tyrosine-protein kinase receptor Ret (RET, Homo sapiens, UniProt P07949)
# RET M918T: Proto-oncogene tyrosine-protein kinase receptor Ret (RET, Homo sapiens, UniProt P07949, M918T)
# RET V804L: Proto-oncogene tyrosine-protein kinase receptor Ret (RET, Homo sapiens, UniProt P07949, V804L)
# RET V804M: Proto-oncogene tyrosine-protein kinase receptor Ret (RET, Homo sapiens, UniProt P07949, V804M)
target,effect on,method,concentration,remaining binding,Compound
RET,binding,,1 µM,100%,N[C@@H]1CCN(c2nccc(-c3cnn4ncccc34)n2)C1
RET M918T,cell-free assay,competition with immobilised ligand,1 µM,100%,CCC(=N\O)/C(C)=C/c1ccc(F)cc1
RET,binding,competition with immobilised ligand,1 µM,64%,COc1cnc(Nc2cccc(S(N)(=O)=O)c2)nc1N1CCN(c2ccccc2)CC1
RET V804L,binding,,1 µM,100%,Cc1cnn2ncc(-c3ccnc(N(C)C)n3)c2c1
RET M918T,binding,competition with immobilised ligand,1 µM,100%,O=C(Nc1c[nH]nc1C(=O)NC1CCNCC1)c1cc(F)cc(F)c1
RET,binding,,1 µM,86%,CN(CCCC(F)(F)F)c1nccc(-c2cnn3ncccc23)n1
RET V804L,cell-free assay,competition with immobilised ligand,1 µM,99%,O=C(N1CCS(=O)(=O)CC1)N1C[C@H](c2ccc(OC(F)(F)F)cc2)C[C@H](c2nc(C3CC3)no2)C1
RET V804M,binding,competition with immobilised ligand,1 µM,100%,CNC(=O)[C@@H]1CC[C@@H](n2c(-c3ccc4cnccc4c3)nc3ccc(C(=O)NCc4cccc(C(N)=O)c4)cc32)C1
RET V804M,binding,competition with immobilised ligand,10 µM,8.8%,c1cncc(-c2cccc(Nc3nccc(NC4CCCCC4)n3)c2)c1
RET V804M,cell-free assay,competition with immobilised ligand,1 µM,100%,O=C(NS(=O)(=O)c1ccc(NCC2CCOCC2)c([N+](=O)[O-])c1)c1ccc(N2CCN(Cc3ccc(C(F)(F)F)cc3-c3ccc(Cl)cc3)CC2)cc1Oc1cnc2[nH]ccc2c1
RET V804L,binding,,1 µM,100%,COc1ccnn2ncc(-c3ccnc(N(C)C)n3)c12
RET V804M,binding,competition with immobilised ligand,1 µM,100%,Nc1ncc2c(n1)-c1c([nH]c3ccc(C#CC4CC4)cc13)CCCC2
RET M918T,binding,competition with immobilised ligand,1 µM,96%,O=C(N[C@H]1CCCCC/C=C\C2C[C@@]2(C(=O)O)NC(=O)[C@@H]2C[C@@H](Oc3ccncc3)CN2C1=O)OC1CCCC1 (some centres unmarked)
RET M918T,binding,competition with immobilised ligand,1 µM,8.4%,O=C(c1ccc(Nc2ncc(Cl)c(-c3ccc(Cl)s3)n2)cc1)N1CCC(N2CCCC2)CC1
RET M918T,binding,,10 µM,34%,CN1CCN(c2ccc(Nc3nccc(-c4cccc([N+](=O)[O-])c4)n3)cc2C(F)(F)F)CC1
RET V804M,binding,,1 µM,100%,CC1CCCN1c1nccc(-c2cnn3ncccc23)n1 (centres unmarked)
RET M918T,cell-free assay,competition with immobilised ligand,1 µM,100%,COc1cc(-c2cn(C3CCc4ccccc4N(CC(F)(F)F)C3=O)nn2)ccc1-n1ccc(C)n1 (centres unmarked)
RET M918T,binding,competition with immobilised ligand,1 µM,5.2%,Cc1cnc(Nc2ccc(C(=O)N3CCC(N4CCCC4)CC3)cc2)nc1-c1cc2ccccc2s1
RET V804L,binding,,1 µM,99%,CN(C)c1nccc(-c2cnn3ncccc23)n1
RET M918T,cell-free assay,competition with immobilised ligand,0.1 µM,93%,CS(=O)(=O)N1CCCC(NC(=O)[C@H](CCC2CCCCC2)NC(=O)c2ccc(CNC(=O)c3cnc4ccccn34)cc2)C1 (some centres unmarked)
RET,binding,competition with immobilised ligand,1 µM,24%,O=C(NCCCN1CCOCC1)c1ccc(Nc2ncc(Cl)c(-c3ccc(Cl)s3)n2)cc1
RET M918T,binding,,1 µM,100%,C[C@@H]1CCN(c2nccc(-c3cnn4ncccc34)n2)C1
RET M918T,cell-free assay,competition with immobilised ligand,1 µM,100%,O=C(Nc1ccc(Oc2ccc(F)cc2)cc1)N1CCc2ncccc2[C@H]1c1ccc(F)cc1
